Laboratory results published in ChEMBL document CHEMBL3608272, “Design, synthesis and anticancer properties of novel oxa/azaspiro[4,5]trienones as potent apoptosis inducers through mitochondrial disruption” (2015).
One block for each compound: values may come before it. The source made the active and inactive calls. No cut-off for these calls is given here.

Tests used:
MCF7 [1] = assay: Induction of apoptosis in human MCF7 cells assessed as induction of caspase-9 activity at 1 uM incubated for 48 hrs by ELISA method relative to control; type: functional
How it was run: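 MCF-7 cells were treated for 48 h, pelleted, washed in PBS and lysed for 15 min. After centrifugation at 20,000 rpm for 15 min, caspase-9 activity in the supernatant was measured with a kit ELISA and expressed relative to untreated control. Mean ± SD of two experiments run in triplicate.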

MCF7 [2] = assay: Anti-proliferative activity against human MCF7 cells incubated for 48 hrs by SRB assay; type: functional; conditions: MCF7, 48 h
How it was run: (§1)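 SRB assay. Cells in DMEM with 10% FBS were seeded and grown 24 h at 37 °C in CO2. Compounds were diluted from a 10 mM DMSO stock to 1, 5 and 10 µM, with DMSO at most 0.1%, and exposed 48 h. Cells were fixed with 10% TCA for 60 min at 4 °C and stained 20 min at room temperature with 0.4% SRB in 1% acetic acid. Dye was eluted with 10 mM trizma base and absorbance read at 540 nm. Run in triplicate; GI50 given as mean ± SD of three determinations.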

DU-145 = assay: Anti-proliferative activity against human DU145 cells incubated for 48 hrs by SRB assay; type: functional; conditions: DU-145, 48 h; how it was run: as §1
A549 = assay: Anti-proliferative activity against human A549 cells incubated for 48 hrs by SRB assay; type: functional; conditions: A549, 48 h
HepG2 = assay: Anti-proliferative activity against human HepG2 cells incubated for 48 hrs by SRB assay; type: functional; conditions: HepG2, 48 h; how it was run: as §1
MCF7 [3] = assay: Induction of cell cycle arrest in human MCF7 cells assessed as accumulation at sub G1 phase at 0.5 uM incubated for 48 hrs by propidium iodide staining based flow cytometry (reference value: 2.75%); type: functional
How it was run: (§2)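 MCF-7 cells were treated 48 h, harvested, washed in PBS, fixed in ice-cold 70% ethanol and stained with propidium iodide. Phase distribution was measured by flow cytometry and compared with untreated cells.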

MCF7 [4] = assay: Induction of cell cycle arrest in human MCF7 cells assessed as accumulation at sub G1 phase at 1 uM incubated for 48 hrs by propidium iodide staining based flow cytometry (reference value: 2.75%); type: functional; how it was run: as §2
MCF7 [5] = assay: Induction of cell cycle arrest in human MCF7 cells assessed as accumulation at G0/G1 phase at 0.5 uM incubated for 48 hrs by propidium iodide staining based flow cytometry (reference value: 77.79%); type: functional; how it was run: as §2
MCF7 [6] = assay: Induction of cell cycle arrest in human MCF7 cells assessed as accumulation at G0/G1 phase at 1 uM incubated for 48 hrs by propidium iodide staining based flow cytometry (reference value: 77.79%); type: functional; how it was run: as §2
MCF7 [7] = assay: Induction of cell cycle arrest in human MCF7 cells assessed as accumulation at S phase at 0.5 uM incubated for 48 hrs by propidium iodide staining based flow cytometry (reference value: 0.99%); type: functional; how it was run: as §2
MCF7 [8] = assay: Induction of cell cycle arrest in human MCF7 cells assessed as accumulation at S phase at 1 uM incubated for 48 hrs by propidium iodide staining based flow cytometry (reference value: 0.99%); type: functional; how it was run: as §2
MCF7 [9] = assay: Induction of cell cycle arrest in human MCF7 cells assessed as accumulation at G2/M phase at 0.5 uM incubated for 48 hrs by propidium iodide staining based flow cytometry (reference value: 11.98%); type: functional; how it was run: as §2
MCF7 [10] = assay: Induction of cell cycle arrest in human MCF7 cells assessed as accumulation at G2/M phase at 1 uM incubated for 48 hrs by propidium iodide staining based flow cytometry (reference value: 11.98%); type: functional; how it was run: as §2
MCF7 [11] = assay: Reduction in mitochondrial membrane potential in human MCF7 cells at 0.5 and 1 uM incubated for 48 hrs by JC1 dye staining based flow cytometry; type: functional, cell-based
How it was run: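 MCF-7 cells (1 × 10^6 per well) in six-well plates were treated 48 h, trypsinized, washed in PBS and stained with 5 µg/mL JC-1 for 15 min at 37 °C. Cells were rinsed three times, resuspended in prewarmed medium and analysed by flow cytometry in the FL1 and FL2 channels.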

MCF7 [12] = assay: Induction of ROS generation in human MCF7 cells at 0.5 uM incubated for 48 hrs by DCFDA dye based flow cytometry (reference value: 1.2%); type: functional
MCF7 [13] = assay: Induction of ROS generation in human MCF7 cells at 1 uM incubated for 48 hrs by DCFDA dye based flow cytometry (reference value: 1.2%); type: functional
MCF7 [14] = assay: Induction of apoptosis in human MCF7 cells assessed as necrotic cells levels at 0.5 uM incubated for 48 hrs by Annexin V-FITC and propidium iodide staining based flow cytometry (reference value: 0.86%); type: functional
MCF7 [15] = assay: Induction of apoptosis in human MCF7 cells assessed as necrotic cells levels at 1 uM incubated for 48 hrs by Annexin V-FITC and propidium iodide staining based flow cytometry (reference value: 0.86%); type: functional
MCF7 [16] = assay: Induction of apoptosis in human MCF7 cells assessed as late apoptotic cells levels at 0.5 uM incubated for 48 hrs by Annexin V-FITC and propidium iodide staining based flow cytometry (reference value: 3.08%); type: functional
MCF7 [17] = assay: Induction of apoptosis in human MCF7 cells assessed as late apoptotic cells levels at 1 uM incubated for 48 hrs by Annexin V-FITC and propidium iodide staining based flow cytometry (reference value: 3.08%); type: functional
MCF7 [18] = assay: Induction of apoptosis in human MCF7 cells assessed as viable cells levels at 0.5 uM incubated for 48 hrs by Annexin V-FITC and propidium iodide staining based flow cytometry (reference value: 92.5%); type: functional
MCF7 [19] = assay: Induction of apoptosis in human MCF7 cells assessed as viable cells levels at 1 uM incubated for 48 hrs by Annexin V-FITC and propidium iodide staining based flow cytometry (reference value: 92.5%); type: functional
MCF7 [20] = assay: Induction of apoptosis in human MCF7 cells assessed as early apoptotic cells levels at 0.5 uM incubated for 48 hrs by Annexin V-FITC and propidium iodide staining based flow cytometry (reference value: 3.57%); type: functional
MCF7 [21] = assay: Induction of apoptosis in human MCF7 cells assessed as early apoptotic cells levels at 1 uM incubated for 48 hrs by Annexin V-FITC and propidium iodide staining based flow cytometry (reference value: 3.57%); type: functional
MCF7 [22] = assay: Induction of apoptosis in human MCF7 cells assessed as increase in p53 protein levels at 1 uM incubated for 48 hrs by Western blot method; type: functional, cell-based
How it was run: (§3)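 MCF-7 cells were treated for 48 h and lysed in ice-cold RIPA buffer with PMSF, aprotinin, leupeptin, pepstatin and NaF. Protein was quantified by Bradford, and 50 µg per lane was run on 12% SDS-PAGE and transferred to PVDF. Membranes were blocked 2 h in TBST with 5% blocking powder, probed with primary antibody overnight and HRP secondary for 1 h at room temperature, then detected by chemiluminescence.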

MCF7 [23] = assay: Induction of apoptosis in human MCF7 cells assessed as increase in p21 protein levels at 1 uM incubated for 48 hrs by Western blot method; type: functional, cell-based; how it was run: as §3
MCF7 [24] = assay: Induction of apoptosis in human MCF7 cells assessed as increase in p27 protein levels at 1 uM incubated for 48 hrs by Western blot method; type: functional, cell-based; how it was run: as §3
MCF7 [25] = assay: Induction of apoptosis in human MCF7 cells assessed as increase in Bax protein levels at 1 uM incubated for 48 hrs by Western blot method; type: functional, cell-based; how it was run: as §3
MCF7 [26] = assay: Induction of apoptosis in human MCF7 cells assessed as reduction in Bcl2 protein levels at 1 uM incubated for 48 hrs by Western blot method; type: functional, cell-based; how it was run: as §3

SMILES: CN1C(=O)C(c2ccc(C=O)s2)=C(c2ccccc2)C12C=CC(=O)C=C2
GI50 (MCF7 [2]): 3.6 µM | GI50 (DU-145): 8.2 µM | GI50 (A549): 16.6 µM | GI50 (HepG2): 13.9 µM

SMILES: CN1C(=O)C(c2ccc3c(c2)OCO3)=C(c2ccccc2)C12C=CC(=O)C=C2
GI50 (MCF7 [2]): 6.7 µM | GI50 (DU-145): 16.3 µM | GI50 (A549): 30.2 µM | GI50 (HepG2): 19.6 µM

SMILES: O=Cc1ccc(C2=C(c3ccccc3)C3(C=CC(=O)C=C3)OC2=O)s1
GI50 (MCF7 [2]): 3.4 µM | GI50 (DU-145): 4 µM | GI50 (A549): 4.6 µM | GI50 (HepG2): 2.6 µM

SMILES: Cc1ccc(C2=C(c3ccccc3)C3(C=CC(=O)C=C3)N(C)C2=O)cc1Cl
GI50 (MCF7 [2]): 7.4 µM | GI50 (DU-145): 12.1 µM | GI50 (A549): 21.1 µM | GI50 (HepG2): 10.4 µM

SMILES: CN1C(=O)C(c2cccc(Cl)c2Cl)=C(c2ccccc2)C12C=CC(=O)C=C2
GI50 (MCF7 [2]): 9.9 µM | GI50 (DU-145): 14 µM | GI50 (A549): 27.6 µM | GI50 (HepG2): 10.5 µM

SMILES: CN1C(=O)C(c2ccc(C(F)(F)F)cc2)=C(c2ccccc2)C12C=CC(=O)C=C2
GI50 (MCF7 [2]): 8.1 µM | GI50 (DU-145): 17.6 µM | GI50 (A549): 30.3 µM | GI50 (HepG2): 13.7 µM

SMILES: COc1ccc(C2=C(c3ccccc3)C3(C=CC(=O)C=C3)N(C)C2=O)c(OC)c1
GI50 (MCF7 [2]): 71.7 µM | GI50 (DU-145): 62.7 µM | GI50 (A549): 101 µM | GI50 (HepG2): 69.1 µM

SMILES: O=C1C=CC2(C=C1)OC(=O)C(c1ccc(O)cc1)=C2c1ccccc1
GI50 (MCF7 [2]): 3.4 µM | GI50 (DU-145): 2.7 µM | GI50 (A549): 6.2 µM | GI50 (HepG2): 3.5 µM

These reach a lower GI50 (MCF7 [2]). Values come first.

GI50 (MCF7 [2]): 1 µM | GI50 (DU-145): 0.9 µM | GI50 (A549): 4.6 µM | GI50 (HepG2): 1.4 µM
SMILES: COc1ccc(F)cc1C1=C(c2ccccc2)C2(C=CC(=O)C=C2)OC1=O
fold change (FC) (MCF7 [1]): 2 | Activity (MCF7 [3]): 2.89% | Activity (MCF7 [4]): 3.25% | Activity (MCF7 [5]): 81.44% | Activity (MCF7 [6]): 88.42% | Activity (MCF7 [7]): 1.12% | Activity (MCF7 [8]): 1.3% | Activity (MCF7 [9]): 9.63% | Activity (MCF7 [10]): 2.2% | inhibition (MCF7 [11]): Active | Activity (MCF7 [12]): 16.2% | Activity (MCF7 [13]): 57.4% | Activity (MCF7 [14]): 1.69% | Activity (MCF7 [15]): 4.77% | Activity (MCF7 [16]): 7.25% | Activity (MCF7 [17]): 24.21% | Activity (MCF7 [18]): 86.85% | Activity (MCF7 [19]): 64.39% | Activity (MCF7 [20]): 4.22% | Activity (MCF7 [21]): 6.64% | Activity (MCF7 [22]): Active | Activity (MCF7 [23]): Active | Activity (MCF7 [24]): Active | Activity (MCF7 [25]): Active | Activity (MCF7 [26]): Active

GI50 (MCF7 [2]): 1.6 µM | GI50 (DU-145): 0.95 µM | GI50 (A549): 1.9 µM | GI50 (HepG2): 1.4 µM
SMILES: COc1cccc2c1C(=O)c1c(O)c3c(c(O)c1C2=O)C[C@@](O)(C(=O)CO)C[C@@H]3O[C@H]1C[C@H](N)[C@H](O)[C@H](C)O1 [DOXORUBICIN]

GI50 (MCF7 [2]): 1.2 µM | GI50 (DU-145): 4.3 µM | GI50 (A549): 7.8 µM | GI50 (HepG2): 6.3 µM
SMILES: COC(=O)/C=C/C1=C(c2ccccc2)C2(C=CC(=O)C=C2)OC1=O

GI50 (MCF7 [2]): 1.7 µM | GI50 (DU-145): 2.4 µM | GI50 (A549): 8.1 µM | GI50 (HepG2): 3.3 µM
SMILES: O=C1C=CC2(C=C1)OC(=O)C(c1ccc(CO)cc1)=C2c1ccccc1

GI50 (MCF7 [2]): 1.8 µM | GI50 (DU-145): 4.1 µM | GI50 (A549): 7.3 µM | GI50 (HepG2): 3.4 µM
SMILES: COc1ccc(C2=C(c3ccccc3)C3(C=CC(=O)C=C3)OC2=O)cc1
